In ChEMBL document CHEMBL2417386, “Novel conjugated quinoline-indoles compromise Plasmodium falciparum mitochondrial function and show promising antimalarial activity” (J Med Chem, 2013):

Key:
Plasmodium falciparum [1] = test: Antimalarial activity against mid to late trophozoite stage of Plasmodium falciparum 3D7 infected in RBC assessed as abnormal mitochondria at 20 uM after 0.5 hrs by MitoTracker Red CMXRos-based fluorescence microscopic analysis relative to untreated control; assay type: functional
Plasmodium falciparum [2] = test: Antimalarial activity against Plasmodium falciparum K1 infected in RBC assessed as growth inhibition after 48 hrs by SYBR Green-I fluorescence assay; assay type: functional, organism-based; settings: K1, 48 h
Outline: (§1)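 Parasite-infected red cells exposed to compound for 48 h; growth read by SYBR Green-I fluorescence; IC50 derived. Where a ± is given, it is the standard deviation of three individual experiments.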

Plasmodium falciparum [3] = test: Antimalarial activity against Plasmodium falciparum 3D7 infected in RBC assessed as growth inhibition after 48 hrs by SYBR Green-I fluorescence assay; assay type: functional, organism-based; settings: 3D7, 48 h; outline: as §1
Plasmodium falciparum [4] = test: Antimalarial activity against trophozoite stage of Plasmodium falciparum 3D7 infected in RBC assessed as growth inhibition after 5 hrs by SYBR Green-I fluorescence assay; assay type: functional, organism-based; settings: 3D7, 5 h
Outline: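 Trophozoite-stage parasites pulsed with compound for 5 h. Drug then washed out and parasites cultured a further 43 h before survival was assessed.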

Plasmodium falciparum [5] = test: Ratio of IC50 for trophozoite stage of Plasmodium falciparum 3D7 infected in RBC after 5 hrs in presence of 0.2 uM ALLN to IC50 for trophozoite stage of Plasmodium falciparum 3D7 infected in RBC after 5 hrs in absence of ALLN; assay type: functional
Outline: (§2)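 Trophozoite-stage parasites pulsed 5 h with compound, with or without ALLN (0.2 or 5 μM). Drug and ALLN then removed; culture continued a further 43 h before survival was assessed. Antagonism expressed as the ratio of IC50 with ALLN to IC50 without ALLN.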

Plasmodium falciparum [6] = test: Antimalarial activity against mid to late trophozoite stage of Plasmodium falciparum 3D7 infected in RBC assessed as abnormal mitochondria at 1.7 uM after 0.5 hrs by MitoTracker Red CMXRos-based fluorescence microscopic analysis relative to untreated control; assay type: functional
Plasmodium falciparum [7] = test: Antimalarial activity against mid to late trophozoite stage of Plasmodium falciparum 3D7 infected in RBC assessed as abnormal mitochondria at 5 uM after 0.5 hrs by MitoTracker Red CMXRos-based fluorescence microscopic analysis relative to untreated control; assay type: functional
Plasmodium falciparum [8] = test: Ratio of IC50 for trophozoite stage of Plasmodium falciparum 3D7 infected in RBC after 5 hrs to IC50 for Plasmodium falciparum 3D7 infected in RBC after 48 hrs; assay type: functional
Plasmodium falciparum [9] = test: Antimalarial activity against mid to late trophozoite stage of Plasmodium falciparum 3D7 infected in RBC assessed as abnormal mitochondria at 0.56 uM after 0.5 hrs by MitoTracker Red CMXRos-based fluorescence microscopic analysis relative to untreated control; assay type: functional
Plasmodium falciparum [10] = test: Antimalarial activity against mid to late trophozoite stage of Plasmodium falciparum 3D7 infected in RBC assessed as nonviable parasite at 0.56 uM after 0.5 hrs by SYTO 61 staining-based flow cytometric analysis relative to untreated control; assay type: functional
Plasmodium falciparum [11] = test: Resistant index, ratio of IC50 for Plasmodium falciparum K1 to IC50 for Plasmodium falciparum 3D7; assay type: functional
Outline: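 Ratio of K1 to 3D7 IC50 values. Each IC50 comes from a 48 h drug exposure of the P. falciparum strain, with growth read by SYBR Green-I fluorescence. Where spread is given, it is the standard deviation of three individual experiments.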

Plasmodium falciparum [12] = test: Gametocytocidal activity against synchronous stage 1 to 3 of transgenic Plasmodium falciparum NF54 gametocyte harboring pfs16 promoter assessed as parasite viability after 72 hrs by luciferase reporter gene assay; assay type: functional, organism-based; settings: NF54, 72 h
Plasmodium falciparum [13] = test: Antimalarial activity against mid to late trophozoite stage of Plasmodium falciparum 3D7 infected in RBC assessed as nonviable parasite at 15 uM after 0.5 hrs by SYTO 61 staining-based flow cytometric analysis relative to untreated control; assay type: functional
Plasmodium falciparum [14] = test: Antimalarial activity against mid to late trophozoite stage of Plasmodium falciparum 3D7 infected in RBC assessed as abnormal mitochondria at 15 uM after 0.5 hrs by MitoTracker Red CMXRos-based fluorescence microscopic analysis relative to untreated control; assay type: functional
[15] = Selectivity index, ratio of IC50 for HEK293 cells to IC50 for Plasmodium falciparum 3D7 after 72 hrs; assay type: toxicity, cell-based; settings: human, read-out: Ratio IC50
Outline: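 Parasite (3D7) viability assay and HEK293 viability assay, each with a 72 h exposure. Index taken as the ratio of the IC50 values, HEK293 over 3D7.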

Plasmodium falciparum [16] = test: Antimalarial activity against mid to late trophozoite stage of Plasmodium falciparum 3D7 infected in RBC assessed as nonviable parasite at 5 uM after 0.5 hrs by SYTO 61 staining-based flow cytometric analysis relative to untreated control; assay type: functional
Plasmodium falciparum [17] = test: Gametocytocidal activity against synchronous stage 4 to 5 of transgenic Plasmodium falciparum NF54 gametocyte harboring pfs16 promoter assessed as parasite viability after 72 hrs by MitoTracker Red CMXRos-based assay; assay type: functional, organism-based; settings: NF54, 72 h
Plasmodium falciparum [18] = test: Antimalarial activity against mid to late trophozoite stage of Plasmodium falciparum 3D7 infected in RBC assessed as nonviable parasite at 1.7 uM after 0.5 hrs by SYTO 61 staining-based flow cytometric analysis relative to untreated control; assay type: functional
[19] = Inhibition of beta-hematin formation after 24 hrs by spectrophotometric analysis in presence of nonidet P40; assay type: functional
Plasmodium falciparum [20] = test: Ratio of IC50 for trophozoite stage of Plasmodium falciparum 3D7 infected in RBC after 5 hrs in presence of 5 uM ALLN to IC50 for trophozoite stage of Plasmodium falciparum 3D7 infected in RBC after 5 hrs in absence of ALLN; assay type: functional; outline: as §2
Plasmodium falciparum [21] = test: Antimalarial activity against mid to late trophozoite stage of Plasmodium falciparum 3D7 infected in RBC assessed as nonviable parasite at 0.6 uM after 0.5 hrs by SYTO 61 staining-based flow cytometric analysis relative to untreated control; assay type: functional
Plasmodium falciparum [22] = test: Gametocytocidal activity against asexual stage of transgenic Plasmodium falciparum NF54 gametocyte harboring pfs16 promoter assessed as parasite viability after 72 hrs by luciferase reporter gene assay; assay type: functional, organism-based; settings: NF54, 72 h
Plasmodium falciparum [23] = test: Antimalarial activity against mid to late trophozoite stage of Plasmodium falciparum 3D7 infected in RBC assessed as abnormal mitochondria at 0.6 uM after 0.5 hrs by MitoTracker Red CMXRos-based fluorescence microscopic analysis relative to untreated control; assay type: functional
Plasmodium falciparum [24] = test: Antimalarial activity against mid to late trophozoite stage of Plasmodium falciparum 3D7 infected in RBC assessed as nonviable parasite at 3 uM after 0.5 hrs by SYTO 61 staining-based flow cytometric analysis relative to untreated control; assay type: functional
Plasmodium falciparum [25] = test: Antimalarial activity against mid to late trophozoite stage of Plasmodium falciparum 3D7 infected in RBC assessed as abnormal mitochondria at 3 uM after 0.5 hrs by MitoTracker Red CMXRos-based fluorescence microscopic analysis relative to untreated control; assay type: functional
Plasmodium falciparum [26] = test: Antimalarial activity against mid to late trophozoite stage of Plasmodium falciparum 3D7 infected in RBC assessed as abnormal mitochondria at 0.001 uM after 0.5 hrs by MitoTracker Red CMXRos-based fluorescence microscopic analysis relative to untreated control; assay type: functional
Plasmodium falciparum [27] = test: Antimalarial activity against mid to late trophozoite stage of Plasmodium falciparum 3D7 infected in RBC assessed as abnormal mitochondria at 0.0002 uM after 0.5 hrs by MitoTracker Red CMXRos-based fluorescence microscopic analysis relative to untreated control; assay type: functional
Plasmodium falciparum [28] = test: Antimalarial activity against mid to late trophozoite stage of Plasmodium falciparum 3D7 infected in RBC assessed as nonviable parasite at 0.001 uM after 0.5 hrs by SYTO 61 staining-based flow cytometric analysis relative to untreated control; assay type: functional
Plasmodium falciparum [29] = test: Antimalarial activity against mid to late trophozoite stage of Plasmodium falciparum 3D7 infected in RBC assessed as nonviable parasite at 0.0002 uM after 0.5 hrs by SYTO 61 staining-based flow cytometric analysis relative to untreated control; assay type: functional

## N#CC(C#N)=NNc1cccc(Cl)c1 [CARBONYL CYANIDE M-CHLOROPHENYLHYDRAZONE]
Plasmodium falciparum [1]
  Activity: 74%

## Cc1cc(N)c2ccccc2[n+]1C
Plasmodium falciparum [2]
  IC50: > 5 µM
Plasmodium falciparum [3]
  IC50: > 4 µM

## Cc1[nH]c2ccccc2c1/C=C/c1cc(N)c2ccccc2[n+]1C.[I-]
Plasmodium falciparum [4]
  IC50: 0.73 µM
Plasmodium falciparum [2]
  IC50: 0.23 µM
Plasmodium falciparum [5]
  Ratio IC50: 1
Plasmodium falciparum [6]
  Activity: 86%
Plasmodium falciparum [7]
  Activity: 97%
Plasmodium falciparum [3]
  IC50: 0.17 µM
Plasmodium falciparum [8]
  Ratio IC50: 4.3
Plasmodium falciparum [9]
  Activity: 43%
Plasmodium falciparum [10]
  Activity: 18%
Plasmodium falciparum [11]
  Ratio IC50: 1.3
Plasmodium falciparum [12]
  IC50: 0.35 µM
Plasmodium falciparum [13]
  Activity: 86%
Plasmodium falciparum [14]
  Activity: 99%
[15]
  selectivity ratio at 72 h: 18
Plasmodium falciparum [16]
  Activity: 66%
Plasmodium falciparum [17]
  IC50: 1.9 µM
Plasmodium falciparum [18]
  Activity: 42%
[19]
  IC50: 220 µM
Plasmodium falciparum [20]
  Ratio IC50: 1.7

## Nc1cc(/C=C/c2n[nH]c3ccccc23)nc2ccccc12
Plasmodium falciparum [2]
  IC50: 0.4 µM
Plasmodium falciparum [3]
  IC50: 0.14 µM
Plasmodium falciparum [11]
  Ratio IC50: 2
[15]
  selectivity ratio at 72 h: 164

## C[n+]1c(/C=C/c2c[nH]c3ccccc23)cc(N)c2ccccc21.[I-]
Plasmodium falciparum [4]
  IC50: 1 µM
Plasmodium falciparum [2]
  IC50: 0.12 µM
Plasmodium falciparum [5]
  Ratio IC50: 1.5
Plasmodium falciparum [21]
  Activity: 8%
Plasmodium falciparum [22]
  IC50: 0.1 µM
Plasmodium falciparum [3]
  IC50: 0.2 µM
Plasmodium falciparum [23]
  Activity: 18%
Plasmodium falciparum [8]
  Ratio IC50: 5
Plasmodium falciparum [24]
  Activity: 73%
Plasmodium falciparum [11]
  Ratio IC50: 0.6
Plasmodium falciparum [12]
  IC50: 0.3 µM
Plasmodium falciparum [13]
  Activity: 81%
Plasmodium falciparum [14]
  Activity: 100%
[15]
  selectivity ratio at 72 h: 35
Plasmodium falciparum [17]
  IC50: 4 µM
[19]
  IC50: 1400 µM
Plasmodium falciparum [25]
  Activity: 91%
Plasmodium falciparum [20]
  Ratio IC50: 3

## CC1(C)N=C(N)N=C(N)N1OCCCOc1cc(Cl)c(Cl)cc1Cl
Plasmodium falciparum [4]
  IC50: 0.0004 µM
Plasmodium falciparum [26]
  Activity: 3%
Plasmodium falciparum [5]
  Ratio IC50: 0.7
Plasmodium falciparum [27]
  Activity: 3%
Plasmodium falciparum [3]
  IC50: 0.00046 µM
Plasmodium falciparum [8]
  Ratio IC50: 0.9
Plasmodium falciparum [28]
  Activity: 73%
Plasmodium falciparum [20]
  Ratio IC50: 0.7
Plasmodium falciparum [29]
  Activity: 40%

## CNc1cc(/C=C/c2c(C)[nH]c3ccccc23)[n+](C)c2ccccc12
Plasmodium falciparum [2]
  IC50: 1.6 µM
Plasmodium falciparum [3]
  IC50: 1.4 µM
[15]
  selectivity ratio at 72 h: 16

## C[n+]1c(/C=C/c2c[nH]c3ccccc23)cc(N)c2ccc(Cl)cc21
Plasmodium falciparum [2]
  IC50: 0.19 µM
Plasmodium falciparum [3]
  IC50: 0.4 µM
[15]
  selectivity ratio at 72 h: 2
[19]
  IC50: 300 µM

## C[C@H]1[C@H](OC(=O)CCC(=O)O)O[C@@H]2O[C@@]3(C)CC[C@H]4[C@H](C)CC[C@@H]1[C@@]24OO3 [ARTESUNATE]
Plasmodium falciparum [17]
  IC50: 0.008 µM
